This is an account of results in PMC3059893 (Biochemistry, 2011).

Like-named read-outs stand apart in the source and are kept apart here. Peptide text beside a SMILES is read from it. * marks the point of attachment. Dansyl = CN(C)c1cccc2c(S(=O)(=O)*)cccc12

One experiment addresses T1, Tiam2 PDZ domain (Mus musculus, UniProt Q6ZPF3).
T1 sequence (Q6ZPF3 908-997 limits assumed): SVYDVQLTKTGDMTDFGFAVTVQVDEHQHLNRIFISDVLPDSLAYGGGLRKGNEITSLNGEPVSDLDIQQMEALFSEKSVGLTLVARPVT
The experiment can be described thus: Equilibrium fluorescence anisotropy binding of dansylated peptides. The essentials:
(§1)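 Purified PDZ domains were titrated from a 1.5 mM stock into 1 μM N-terminally dansylated peptide at 25 °C in a stirred cuvette. Proteins were expressed in E. coli BL21(DE3), purified by Ni-chelate and size-exclusion chromatography, and His6-tag cleaved by TEV; Tiam2 is mouse residues 809–994; mutants made by site-directed mutagenesis. Anisotropy ex 340/em 550 nm, buffer-blank corrected. Kd from hyperbolic fit, mean of ≥3 independent runs; ΔG = RT ln Kd (298.15 K).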
For orientation: Polarisation of emitted light reports the rotation of a fluorescent probe.

The next experiment concerns the target Tiam1 PDZ L915F (Homo sapiens, UniProt Q13009, L915F). The experiment can be described thus: Fluorescence anisotropy binding, Tiam1 PDZ mutant. The essentials: as §1
For a further experiment, the target named is Tiam1 PDZ L911M (Homo sapiens, UniProt Q13009, L911M). Put plainly: Fluorescence anisotropy binding, Tiam1 PDZ mutant. The method, boiled down:
as §1

Experiment [1] has as its system Tiam1 PDZ L911M/K912E. Put plainly: Fluorescence anisotropy binding and double-mutant cycle, Tiam1 PDZ mutant. The following applies: for ΔΔGb: ΔGb(mutant) − ΔGb(wild-type), L911M/K912E. The essentials:
(§2)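 Wild-type, single- and double-mutant Tiam1 PDZ (E. coli-expressed, tag-cleaved) were each titrated into 1 μM dansylated peptide at 25 °C. Anisotropy read at ex 340/em 550 nm; Kd from hyperbolic fit, ≥3 independent runs. ΔG = RT ln Kd at 298.15 K. Coupling energy ΔΔΔGint = (ΔGWT − ΔGM1) − (ΔGM2 − ΔGDM), with errors propagated by standard methods.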

Experiment [2] deals with Tiam1 PDZ L911M/K912E (Mus musculus, UniProt Q60610, L911M/K912E, species not given). Described as above. To be noted: Tiam1 PDZ L911M/K912E; for Kd: fluorescence anisotropy, 25 °C. The method, boiled down: as §2
Another experiment has as its target Tiam1 PDZ L920V (Homo sapiens, UniProt Q13009, L920V). Put plainly: Fluorescence anisotropy binding, Tiam1 PDZ mutant. The essentials:
as §1

The target in the next experiment is Tiam1 PDZ K912E (Homo sapiens, UniProt Q13009, K912E). The experiment can be described thus: Fluorescence anisotropy binding, Tiam1 PDZ mutant. The method, boiled down:
as §1

The subject of experiment [3] is Tiam1 PDZ L915F/L920V. Put plainly: Fluorescence anisotropy binding and double-mutant cycle, Tiam1 PDZ mutant. The following applies: for ΔΔGb: ΔGb(mutant) − ΔGb(wild-type), L915F/L920V. The essentials: as §2
The target of experiment [4] is Tiam1 PDZ L915F/L920V (Mus musculus, UniProt Q60610, L915F/L920V, species not given). The description is as above. The following applies: Tiam1 PDZ L915F/L920V; for Kd: fluorescence anisotropy, 25 °C. The essentials: as §2
Experiment [5] has as its system Tiam1 PDZ QM (L911M/K912E/L915F/L920V). Put plainly: Fluorescence anisotropy binding, Tiam1 PDZ quadruple mutant. The following applies: for ΔΔGb: ΔGb(mutant) − ΔGb(wild-type), QM. The essentials: as §1
Experiment [6] addresses Tiam1 PDZ QM (L911M/K912E/L915F/L920V) (Homo sapiens, UniProt Q13009, K912E/L911M/L915F/L920V). The experiment is described as above. The following applies: for ΔGb: Tiam1 PDZ QM. The essentials: as §1
Experiment [7] deals with Tiam1 PDZ domain (wild-type) (Homo sapiens, UniProt Q13009). Put plainly: Equilibrium fluorescence anisotropy binding of dansylated peptides. The method, boiled down: as §1
Tiam1 PDZ domain (wild-type), sequence (Q13009 841-930 limits assumed): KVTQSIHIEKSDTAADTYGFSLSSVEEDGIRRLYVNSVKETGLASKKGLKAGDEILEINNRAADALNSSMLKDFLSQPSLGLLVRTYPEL

Tiam1 PDZ L911M, sequence (Q13009 841-930 L911M limits assumed): as the sequence (Q13009 841-930 limits assumed) above, with L71M counted along it
Tiam1 PDZ L915F, sequence (Q13009 841-930 L915F limits assumed): as the sequence (Q13009 841-930 limits assumed) above, with L75F counted along it
Tiam1 PDZ L911M/K912E (Mus musculus, UniProt Q60610, L911M/K912E, species not given), sequence (Q60610 2-1591 L911M/K912E): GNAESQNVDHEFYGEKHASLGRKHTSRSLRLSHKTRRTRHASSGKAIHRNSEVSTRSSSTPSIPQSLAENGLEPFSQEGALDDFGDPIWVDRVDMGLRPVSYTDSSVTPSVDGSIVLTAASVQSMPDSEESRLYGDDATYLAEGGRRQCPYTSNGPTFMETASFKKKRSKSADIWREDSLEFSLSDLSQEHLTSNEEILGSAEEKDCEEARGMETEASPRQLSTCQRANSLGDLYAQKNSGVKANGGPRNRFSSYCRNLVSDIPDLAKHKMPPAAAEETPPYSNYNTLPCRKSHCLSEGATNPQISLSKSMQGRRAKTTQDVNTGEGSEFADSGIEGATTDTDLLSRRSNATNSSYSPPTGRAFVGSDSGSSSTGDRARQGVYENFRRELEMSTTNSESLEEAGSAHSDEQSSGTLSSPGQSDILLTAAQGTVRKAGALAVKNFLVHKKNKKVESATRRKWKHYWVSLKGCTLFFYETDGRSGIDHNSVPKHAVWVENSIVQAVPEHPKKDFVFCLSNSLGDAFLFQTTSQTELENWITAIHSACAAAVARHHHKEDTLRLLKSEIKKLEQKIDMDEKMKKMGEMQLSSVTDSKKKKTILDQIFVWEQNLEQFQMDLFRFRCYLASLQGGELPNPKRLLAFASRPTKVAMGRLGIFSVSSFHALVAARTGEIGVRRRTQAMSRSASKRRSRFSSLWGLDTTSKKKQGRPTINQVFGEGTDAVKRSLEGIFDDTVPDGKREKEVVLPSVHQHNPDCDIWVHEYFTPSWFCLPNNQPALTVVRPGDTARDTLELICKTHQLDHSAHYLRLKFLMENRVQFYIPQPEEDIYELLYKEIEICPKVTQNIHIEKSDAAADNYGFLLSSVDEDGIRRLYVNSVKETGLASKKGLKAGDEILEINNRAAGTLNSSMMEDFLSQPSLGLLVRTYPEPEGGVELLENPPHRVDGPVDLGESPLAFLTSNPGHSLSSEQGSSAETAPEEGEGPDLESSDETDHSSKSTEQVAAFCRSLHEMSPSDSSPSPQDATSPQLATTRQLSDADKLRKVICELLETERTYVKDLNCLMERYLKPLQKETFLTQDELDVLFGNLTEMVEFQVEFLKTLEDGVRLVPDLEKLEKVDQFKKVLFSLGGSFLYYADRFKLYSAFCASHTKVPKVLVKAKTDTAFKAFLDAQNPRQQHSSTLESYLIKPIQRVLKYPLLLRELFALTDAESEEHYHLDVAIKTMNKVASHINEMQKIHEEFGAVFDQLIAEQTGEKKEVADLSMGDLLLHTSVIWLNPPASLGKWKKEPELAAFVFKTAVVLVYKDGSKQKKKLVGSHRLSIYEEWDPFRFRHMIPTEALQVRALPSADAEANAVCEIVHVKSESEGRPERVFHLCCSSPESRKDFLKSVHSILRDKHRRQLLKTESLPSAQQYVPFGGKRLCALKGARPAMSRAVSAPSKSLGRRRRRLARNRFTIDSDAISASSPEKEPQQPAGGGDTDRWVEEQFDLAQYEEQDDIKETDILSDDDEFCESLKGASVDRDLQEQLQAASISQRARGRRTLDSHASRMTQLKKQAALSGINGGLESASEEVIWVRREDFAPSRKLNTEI
Tiam1 PDZ K912E, sequence (Q13009 841-930 K912E limits assumed): as the sequence (Q13009 841-930 limits assumed) above, with K72E counted along it
Tiam1 PDZ QM (L911M/K912E/L915F/L920V) (Homo sapiens, UniProt Q13009, K912E/L911M/L915F/L920V), sequence (Q13009 841-930 L911M/K912E/L915F/L920V limits assumed): as the sequence (Q13009 841-930 limits assumed) above, with L71M, K72E, L75F, L80V counted along it
Tiam1 PDZ L920V, sequence (Q13009 841-930 L920V limits assumed): as the sequence (Q13009 841-930 limits assumed) above, with L80V counted along it
Tiam1 PDZ L915F/L920V (Mus musculus, UniProt Q60610, L915F/L920V, species not given), sequence (Q60610 2-1591 L915F/L920V): as the sequence (Q60610 2-1591 L911M/K912E) above, with M910L, E911K, L914F, L919V counted along it

One may read the Kd as the constant that tells how readily two partners part at equilibrium. A low value points to higher affinity. In the case of `C[C@H](NC(=O)[C@H](Cc1ccc(O)cc1)NC(=O)[C@H](Cc1ccc(O)cc1)NC(=O)[C@H](CCC(=O)O)NC(=O)[C@H](CCCCN)NC(=O)[C@H](CCCNC(=N)N)NC(=O)[C@H](CO)NC(=O)[C@H](CO)NS(=O)(=O)c1cccc2c(N(C)C)cccc12)C(=O)O` [Model, reference compound] (Dansyl-SSRKEYYA-OH), at Tiam2 PDZ domain, the Kd was 24.1 ± 7.1 µM.
Turning to `CC(C)[C@H](NC(=O)[C@H](Cc1ccc(O)cc1)NC(=O)[C@H](Cc1ccc(O)cc1)NC(=O)[C@H](CCC(=O)O)NC(=O)[C@H](CCCCN)NC(=O)[C@H](CC(=O)O)NC(=O)[C@H](CCCCN)NC(=O)[C@H](CC(N)=O)NS(=O)(=O)c1cccc2c(N(C)C)cccc12)C(=O)O` [Neurexin1] (Dansyl-NKDKEYYV-OH), the Kd result at Tiam1 PDZ L915F (Tiam1 PDZ L915F, fluorescence anisotropy, 25 °C) was “too weak to allow for reliable measurement”; on Tiam1 PDZ L911M (Tiam1 PDZ L911M, fluorescence anisotropy, 25 °C), “bound very weakly”; at Tiam1 PDZ L911M/K912E [2], 270 ± 150 µM; on Tiam1 PDZ L920V (Tiam1 PDZ L920V, fluorescence anisotropy, 25 °C), “too weak to allow for reliable measurement”; at Tiam2 PDZ domain it was 5 ± 0.2 µM; on Tiam1 PDZ K912E (Tiam1 PDZ K912E, fluorescence anisotropy, 25 °C), “bound very weakly”. Besides, the Kd on Tiam1 PDZ L915F/L920V [4] worked out at 166 ± 12 µM; in experiment [6], 46 ± 2 µM. Besides, the results for the ΔΔGb (with Tiam1 PDZ L911M/K912E [1]; in the experiment with Tiam1 PDZ L915F/L920V [3]; in experiment [5]) were -1.30 ± 0.30 kcal/mol, -1.58 ± 0.10 kcal/mol and -2.30 ± 0.10 kcal/mol, respectively. Further, the ΔGb at Tiam1 PDZ L911M/K912E [2] was -4.90 ± 0.30 kcal/mol; on Tiam1 PDZ L915F/L920V [4], -5.15 ± 0.07 kcal/mol; in experiment [6], -5.91 ± 0.04 kcal/mol. Also, in experiment [5] (QM vs Tiam2 PDZ), the “fold higher Kd than Tiam2 PDZ domain” value was found to be 9 fold.
As for `C[C@H](NC(=O)[C@H](Cc1ccc(O)cc1)NC(=O)[C@H](Cc1ccccc1)NC(=O)[C@H](CCC(=O)O)NC(=O)[C@H](CCC(=O)O)NC(=O)[C@H](CCC(N)=O)NC(=O)[C@H](CCCCN)NC(=O)[C@@H](NS(=O)(=O)c1cccc2c(N(C)C)cccc12)[C@@H](C)O)C(=O)O` [Syndecan1] (Dansyl-TKQEEFYA-OH), the Kd on Tiam1 PDZ L915F is 81 ± 7 µM; at Tiam1 PDZ L911M it was 34.7 ± 0.7 µM; at Tiam1 PDZ L911M/K912E [2] it was 211 ± 36 µM; on Tiam1 PDZ L920V, 46 ± 3 µM; on Tiam2 PDZ domain, 200 ± 20 µM; at Tiam1 PDZ K912E, 140 ± 20 µM. For the same compound, the Kd worked out at 250 ± 20 µM on Tiam1 PDZ L915F/L920V [4] and 122 ± 8 µM in [6]. For the same compound, the ΔGb is -5.58 ± 0.05 kcal/mol at Tiam1 PDZ L915F (Tiam1 PDZ L915F); -6.08 ± 0.01 kcal/mol on Tiam1 PDZ L911M (Tiam1 PDZ L911M); -5.00 ± 0.10 kcal/mol on Tiam1 PDZ L911M/K912E [2]; -5.92 ± 0.03 kcal/mol at Tiam1 PDZ L920V (Tiam1 PDZ L920V); -5.25 ± 0.08 kcal/mol at Tiam1 PDZ K912E (Tiam1 PDZ K912E); -4.91 ± 0.08 kcal/mol on Tiam1 PDZ L915F/L920V [4]. This compound registered a ΔGb in experiment [6] of -5.33 ± 0.04 kcal/mol. Also, the ΔΔGb on Tiam1 PDZ L915F (ΔGb(mutant) − ΔGb(wild-type), L915F) was 0.65 ± 0.06 kcal/mol; on Tiam1 PDZ L911M (ΔGb(mutant) − ΔGb(wild-type), L911M), 0.15 ± 0.02 kcal/mol; in the experiment with Tiam1 PDZ L911M/K912E [1], 1.20 ± 0.10 kcal/mol; on Tiam1 PDZ L920V (ΔGb(mutant) − ΔGb(wild-type), L920V), 0.31 ± 0.04 kcal/mol; on Tiam1 PDZ K912E (ΔGb(mutant) − ΔGb(wild-type), K912E), 0.98 ± 0.09 kcal/mol; with Tiam1 PDZ L915F/L920V [3] it was 1.32 ± 0.09 kcal/mol. In [5], this compound had a ΔΔGb of 0.89 ± 0.04 kcal/mol. For the same compound, the entries for the “ΔΔΔGint (pair-wise coupling free energy)” value in the experiment on Tiam1 PDZ L911M/K912E [1] (double-mutant cycle L911/K912 (S-2 pocket)) and in the experiment on Tiam1 PDZ L915F/L920V [3] (double-mutant cycle L915/L920 (S0 pocket)) were 0.07 ± 0.13 kcal/mol and 0.36 ± 0.13 kcal/mol, respectively. The Σ singles with Tiam1 PDZ L911M/K912E [1] (sum of ΔΔGb of single mutants L911M and K912E) was 1.13 ± 0.09 kcal/mol; in the experiment with Tiam1 PDZ L915F/L920V [3] (sum of ΔΔGb of single mutants L915F and L920V), 0.96 ± 0.07 kcal/mol. For the same compound, the “fold lower Kd than Tiam2 PDZ domain” value in [5] (QM vs Tiam2 PDZ) is listed as 1.6 fold.
As for `C[C@H](NC(=O)[C@H](CCCNC(=N)N)NC(=O)[C@H](Cc1ccc(O)cc1)NC(=O)[C@H](CCCNC(=N)N)NC(=O)[C@H](Cc1ccc(O)cc1)NC(=O)[C@H](C)NC(=O)[C@H](C)NC(=O)[C@H](Cc1ccc(O)cc1)NS(=O)(=O)c1cccc2c(N(C)C)cccc12)C(=O)O` [Tiam1 peptide 1 (Group I)] (Dansyl-YAAYRYRA-OH), the Kd is over 250 µM in experiment [7] and 22.5 ± 1.1 µM at Tiam2 PDZ domain.
As to `C[C@H](NC(=O)[C@H](Cc1c[nH]c2ccccc12)NC(=O)[C@H](Cc1ccc(O)cc1)NC(=O)[C@H](CCCCN)NC(=O)[C@H](CCC(=O)O)NC(=O)[C@H](C)NC(=O)[C@H](C)NC(=O)[C@H](Cc1ccc(O)cc1)NS(=O)(=O)c1cccc2c(N(C)C)cccc12)C(=O)O` [Tiam1 peptide 2 (Group I)] (Dansyl-YAAEKYWA-OH), the Kd in [7] turned out to be 90.3 ± 8.3 µM; at Tiam2 PDZ domain, 10.9 ± 0.4 µM.
The corresponding values for `C[C@H](NC(=O)[C@H](C)NC(=O)[C@H](Cc1ccc(O)cc1)NS(=O)(=O)c1cccc2c(N(C)C)cccc12)C(=O)N[C@@H](CCCCN)C(=O)N[C@@H](C)C(=O)N[C@@H](Cc1ccccc1)C(=O)N[C@@H](CCCNC(=N)N)C(=O)N[C@@H](Cc1ccccc1)C(=O)O` [Tiam1 peptide 3 (Group II)] (Dansyl-YAAKAFRF-OH) are 200 ± 50 µM and 7.7 ± 1.3 µM.
The corresponding values for `CC(C)[C@H](NC(=O)[C@H](Cc1ccc(O)cc1)NC(=O)[C@@H](NC(=O)[C@H](CCCNC(=N)N)NC(=O)[C@H](CCCCN)NC(=O)[C@H](C)NC(=O)[C@H](C)NC(=O)[C@H](Cc1ccc(O)cc1)NS(=O)(=O)c1cccc2c(N(C)C)cccc12)[C@@H](C)O)C(=O)O` [Tiam2 peptide 1 (Group I)] (Dansyl-YAAKRTYV-OH) are over 250 µM and 77.6 ± 2.4 µM.
For `C[C@H](NC(=O)[C@H](C)NC(=O)[C@H](Cc1ccc(O)cc1)NS(=O)(=O)c1cccc2c(N(C)C)cccc12)C(=O)NCC(=O)N[C@@H](CCCNC(=N)N)C(=O)N[C@@H](CCCCN)C(=O)N[C@@H](Cc1c[nH]cn1)C(=O)N[C@@H](Cc1ccccc1)C(=O)O` [Tiam2 peptide 2 (Group II)] (Dansyl-YAAGRKHF-OH), in that order: over 250 µM and 9.9 ± 2.2 µM.
Take `CC[C@H](C)[C@H](NC(=O)[C@H](CC(C)C)NC(=O)[C@H](C)NC(=O)[C@H](C)NC(=O)[C@H](Cc1ccc(O)cc1)NS(=O)(=O)c1cccc2c(N(C)C)cccc12)C(=O)N[C@@H](Cc1c[nH]cn1)C(=O)N[C@@H](CCCCN)C(=O)N[C@@H](Cc1ccccc1)C(=O)O` [Tiam2 peptide 3 (Group II)] (Dansyl-YAALIHKF-OH): the Kd in [7] is over 250 µM; on Tiam2 PDZ domain it was 28.7 ± 4.9 µM.
